Screening results: PubChem, several laboratories
NF-kB expr up: compounds increasing NF-kB expression in human neuronal cells; NF-kB reporter expression; stronger effect = higher value; fold change at 12.5 µM; 190,000 compounds, 1.6% hits; in the data active = fold change above about 3.3
STAT3 activator: STAT3 signaling activation | activation (% of control), % at 5.6 µM | U3A cells, IL-6 STAT3-luciferase reporter, luminescence; 100% = signal with IL-6 EC80 alone | AID 871 | 190,000 compounds, 0.91% hits;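 active = activation above the screen-wide mean of compound activation plus 3 SD, cut at about 130% in these data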;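 also: 0% = background luminescence of wells with medium and substrate only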
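Detection: reporter luminescence signal / Assay system: STAT1-lacking human U3A cells, STAT3 luciferase reporter / Incubation: compound pre-incubation 1 h before IL-6, then 6 h stimulation at 37 °C / Control set: IL-6-only high control / Read-out: % activation relative to IL-6 control / Probe or stimulus: Interleukin-6, 33 ng/mL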
STAT3 blocker: inhibitors of IL-6 induced STAT3 signaling. inhibition, % at 5.5 µM. U3A cells, IL-6 STAT3-luciferase reporter, luminescence; host cell line lacks STAT1. 190,000 compounds, 0.89% hits;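 active = inhibition above the mean inhibition across all screened compounds plus 3 SD, cut at about 44% in these data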;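 also: 0% = DMSO only wells and 100% = 100 µM nifuroxazide control wells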
STAT1 act: increases IFN-gamma driven STAT1 reporter signal; NIH 3T3 STAT1-luciferase reporter, luminescence; 100% = IFN-gamma alone, no compound; AID 932; activation (% of control), % at 5.5 µM; 200,000 compounds, 2.6% hits;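 active = activation above the screen-wide mean activation plus 3 SD, cut at about 130% in these data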;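 also: raw ratio to IFN-gamma control signal so 100% means no change and 0% no light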
APP 5'UTR act: APP 5'UTR luciferase reporter activation; activation, % at 2 µM; SH-SY5Y APP 5'UTR luciferase reporter, luminescence; zero percent = DMSO vehicle wells; 190,000 compounds, 1% hits;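 active = activation above a set limit, based on mean plus 3 SD of controls, cut at about 140% in these data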
STAT1 inh: reduces IFN-gamma driven STAT1 reporter signal; NIH 3T3 STAT1-luciferase reporter, luminescence; inhibition, % at 5.5 µM; 200,000 compounds, 0.35% hits;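 active = inhibition above a set limit, the mean inhibition across all tested compounds plus 3 SD, cut at about 34% in these data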;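 also: 0% = IFN-gamma with DMSO and 100% = IFN-gamma with 300 µM nifuroxazide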
Starred values were filed as active, the others as inactive. Rows were chosen to be rich in hits. Some 4.9% of all compounds tested hit in one or more screens of this group.

SMILES	NF-kB expr up	STAT3 activator	STAT3 blocker	STAT1 act	APP 5'UTR act	STAT1 inh
CC1CCC/C(=C\Nc2ccc(C(=O)O)cc2)C1=O (configuration not stated)	3.82*	94.2	11.0	148.6*	139.2*	-55.7
Cc1cc(C(=O)CN2CCCC(C)C2)c(C)n1-c1ccc(F)cc1 (configuration not stated)	0.91	107.9	-5.9	142.7*	17.7	-47.3
COC(=O)c1oc2ccc(OC)cc2c1N	1.72	95.3	9.9	108.0	21.5	-7.0
CCOC(=O)N1CCN(C(=O)c2cc(COc3ccc4ncccc4c3)on2)CC1	0.6	54.5	56.2*	60.4	-17.9	42.9*
Oc1sc(C=Nc2ccc(F)cc2)c2ccccc12	2.04	103.0	-0.9	137.6*	118.5	-42.2
Cc1ccc(C(=O)OCC(=O)c2ccc(Cl)s2)s1	2.15	95.5	4.8	130.6*	-1.5	-33.1
c1ccc2c(-c3nc(-c4ccncc4)no3)cccc2c1	2.19	135.7*	-37.2	129.1*	35.8	-31.5
CS(=O)(=O)N1CCc2cc(S(=O)(=O)NCCNS(=O)(=O)c3ccc4c(c3)CCN4S(C)(=O)=O)ccc21	0.98	106.8	-2.7	98.7	-8.6	3.0
Nc1ccc2c(c1)sc1ccccc12	2.25	93.6	10.8	129.6*	10.6	-32.6
CCS(=O)(=O)N1Cc2ccccc2CC1C(=O)Nc1nc(C)cs1 (configuration not stated)	1.05	90.8	11.9	134.4*	104.2	-35.9
Cc1nn(C)c(C(=O)N/N=C/c2cc3c(cc2Br)OCO3)c1Br	1.13	99.7	0.6	98.8	-1.9	1.3
CC(Nc1cccc(F)c1)C(=O)Nc1ccc(S(N)(=O)=O)cc1 (configuration not stated)	1.08	101.3	2.4	97.7	25.1	2.1
Cc1onc(-c2ccccc2Cl)c1-c1nc(-c2ccncc2)no1	0.89	101.0	2.4	109.8	-5.0	-10.7
CC(=O)Nc1cccc(-c2nc3ccccc3s2)c1	3.02	101.7	3.3	147.5*	64.1	-52.7
COc1ccccc1C(=O)NCC(=O)N/N=C/c1cccc(Cl)c1	1.18	86.9	24.8	101.4	13.6	-2.3
CC(C)Sc1ncnc2c1oc1ccccc12	1.19	94.7	8.1	103.2	-1.2	-3.5
Clc1ccc(-n2ncc3c(NCCCn4ccnc4)ncnc32)cc1	1.85	99.6	0.4	123.8	-10.9	-26.3
CCn1ccnc1[C@@H]1C[C@H]2CN(c3ccccc3OC)C(=O)[C@]23CCCN13	1.08	104.5	-0.7	90.7	10.8	8.7
Cc1cccc(S(=O)(=O)C(C#N)c2nc3ccccc3nc2N2CCCC2)c1 (configuration not stated)	0.57	99.3	3.6	97.7	9.6	2.5
O=C(/C=C/c1c(F)cccc1Cl)Nc1ccncc1	2.36	102.1	-4.2	115.5	59.8	-16.4
Cc1cccc(NC(=O)Cc2noc3ccccc23)c1C	1.14	95.6	6.6	103.8	26.6	-4.7
CCN=c1scc(C)n1/N=C/c1ccsc1	3.65*	95.4	6.2	150.1*	97.4	-55.4
C=CCn1c(=NC(=O)CC)n(C)c2ccccc21	1.5	96.3	8.7	93.5	3.3	7.4
Cc1cccnc1CN1CCN(C(=O)c2cc(COc3ccc4ncccc4c3)on2)CC1	0.65	63.4	45.7*	66.6	-10.5	35.6*
O=C(NN1C(=O)C2CC=C(Cl)CC2C1=O)c1ccncc1 (configuration not stated)	0.93	106.1	-1.7	101.4	4.5	-2.9
SMILES	NF-kB expr up	STAT3 activator	STAT3 blocker	STAT1 act	APP 5'UTR act	STAT1 inh
O=C(NCCc1ccccc1)c1cccnc1	1.9	105.7	-6.9	124.6	9.0	-29.3
CC1=CC(C)(C)N(S(=O)(=O)c2ccc(C)cc2)c2cc(C)ccc21	4.37*	115.4	-11.8	112.6	-95.9	-13.8
CCc1ccc2c(c1)C1(NN=C(c3ccc(C)cc3)S1)C(=O)N2 (configuration not stated)	0.87	92.0	10.9	102.1	46.2	-10.8
C/C(=N\Nc1cccc2cccnc12)c1ccc[nH]1	1.27	114.9	-17.4	113.2	206.2*	-17.1
CCOc1ccc2nc(NC(=O)COC)sc2c1	4.91*	88.8	19.2	138.4*	139.7*	-42.6
O=C(c1ccco1)N1CCN(C(=O)N2c3ccccc3Sc3ccccc32)CC1	4.66*	122.1	-22.4	101.2	-93.4	-1.2
